Results published in ChEMBL document CHEMBL1135410, “Adenine nucleotide analogues locked in a Northern methanocarba conformation: enhanced stability and potency as P2Y(1) receptor agonists” (J Med Chem, 2002).
Active and inactive are the calls of the source. No cut-off for these calls is given here.

Tests used:
[1] = target: T1, P2Y purinoceptor 1 (Homo sapiens, UniProt P47900); experiment: Accumulation of inositol phosphate in 1321N1 astrocytoma cells expressing human P2Y1 purinoceptor; format: cell-based
In short: (§1)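 Inositol phosphate accumulation measured in 1321N1 human astrocytoma cells stably expressing human P2Y1, P2Y2, P2Y4 or P2Y11 receptor. Full concentration–effect curves, repeated in at least three separate experiments run in duplicate or triplicate. EC50 from four-parameter logistic fit. Relative efficacy (%) taken against a maximal effective concentration of UTP or UDP in the same experiment.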

[2] = target: P2Y purinoceptor 1 (Meleagris gallopavo, UniProt P49652); experiment: Activation of Purinoceptor P2Y1-mediated phospholipase C in turkey erythrocyte membranes; format: cell membranes
In short: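 Turkey erythrocytes labelled 18–24 h at 37 °C with 2-[3H]myo-inositol in inositol-free DMEM. Total [3H]inositol phosphates separated by anion exchange. EC50 from four-parameter logistic fit, at least three experiments.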

[3] = target: T2, P2Y purinoceptor 2 (Homo sapiens, UniProt P41231); experiment: (§2) Agonist activity by measuring inositol phosphate accumulation in 1321N1 human astrocytoma cells stably expressing human P2Y purinoceptor 2; format: functional; in short: as §1
[4] = organism: Rattus norvegicus; experiment: Hydrolysis rate of compound as substrate of purified recombinant rat Ecto-5'-nucleotidase; format: functional; set-up: scale not given: the % may be the effect or the level left
In short: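 Purified baculovirus-expressed rat ecto-5′-nucleotidase (0.5 μg) incubated 10 min at 37 °C with 100 μM (final) substrate in Tris-buffered saline containing 0.4 mM MgCl2, pH 7.4. Reaction stopped with 5% TCA. Released inorganic phosphate measured by the Lanzetta method. Activity expressed relative to AMP (100%). Two experiments, each in duplicate.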

[5] = target: T2, P2Y purinoceptor 2; experiment: Agonist activity by measuring inositol phosphate accumulation in 1321N1 human astrocytoma cells stably expressing human P2Y purinoceptor 2; No effect as either agonist or antagonist at 10 uM; format: functional
[6] = target: P2Y purinoceptor 4 (Homo sapiens) (UniProt P51582); experiment: Agonist activity by measuring inositol phosphate accumulation in 1321N1 human astrocytoma cells stably expressing human P2Y purinoceptor 4; No effect as either agonist or antagonist at 10 uM; format: functional; in short: as §1
[7] = target: T3, Ectonucleoside triphosphate diphosphohydrolase 2 (Rattus norvegicus) (UniProt O35795); experiment: Hydrolysis rate as substrate of rat Ectonucleoside triphosphate diphosphohydrolase 2 (NTPDase 2) (Ecto-apyrase); set-up: scale not given: the % may be the effect or the level left
T3 sequence (whole entry): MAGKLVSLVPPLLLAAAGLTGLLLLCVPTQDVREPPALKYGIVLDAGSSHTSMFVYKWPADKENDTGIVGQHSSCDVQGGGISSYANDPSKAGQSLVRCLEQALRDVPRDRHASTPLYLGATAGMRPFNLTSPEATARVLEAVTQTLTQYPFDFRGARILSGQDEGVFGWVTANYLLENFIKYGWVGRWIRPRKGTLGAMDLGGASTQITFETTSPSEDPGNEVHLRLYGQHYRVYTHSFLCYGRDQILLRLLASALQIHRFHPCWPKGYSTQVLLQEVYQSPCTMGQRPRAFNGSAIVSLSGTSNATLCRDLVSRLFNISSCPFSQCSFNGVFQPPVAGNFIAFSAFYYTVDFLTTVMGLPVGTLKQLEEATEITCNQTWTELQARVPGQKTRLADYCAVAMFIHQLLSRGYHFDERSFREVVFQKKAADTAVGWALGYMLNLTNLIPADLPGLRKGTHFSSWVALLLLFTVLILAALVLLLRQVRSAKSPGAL
In short: (§3)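 Intact CHO cells stably expressing rat NTPDase1 or NTPDase2, seeded 24 h before assay. Incubated at 37 °C in Hepes-buffered saline, pH 7.4, with nucleotide substrate. Supernatant aliquots taken over time and analysed by HPLC at 260 nm. Rate expressed relative to ATP (100%). Nontransfected CHO cells served as control. Two experiments, each in duplicate.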

[8] = target: T4, Ectonucleoside triphosphate diphosphohydrolase 1 (Rattus norvegicus) (UniProt P97687); experiment: Hydrolysis rate as substrate of rat Ectonucleoside triphosphate diphosphohydrolase 1 (NTPDase 1) (Ecto-apyrase); set-up: scale not given: the % may be the effect or the level left; in short: as §3
T4 sequence (whole entry): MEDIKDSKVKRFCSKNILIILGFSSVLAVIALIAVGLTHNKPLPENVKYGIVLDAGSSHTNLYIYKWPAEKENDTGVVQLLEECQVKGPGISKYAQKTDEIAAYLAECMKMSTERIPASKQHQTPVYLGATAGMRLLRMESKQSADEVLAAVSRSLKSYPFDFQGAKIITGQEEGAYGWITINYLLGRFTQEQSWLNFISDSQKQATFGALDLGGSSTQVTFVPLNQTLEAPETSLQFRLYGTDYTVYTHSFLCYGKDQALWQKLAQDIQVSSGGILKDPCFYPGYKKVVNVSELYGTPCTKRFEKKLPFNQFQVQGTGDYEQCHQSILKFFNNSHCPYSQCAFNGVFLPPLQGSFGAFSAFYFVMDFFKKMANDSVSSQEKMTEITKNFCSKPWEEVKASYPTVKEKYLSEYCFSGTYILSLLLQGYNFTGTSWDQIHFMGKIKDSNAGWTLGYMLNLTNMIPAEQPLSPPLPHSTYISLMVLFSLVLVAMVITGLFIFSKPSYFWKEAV

[9] = target: T5, P2Y purinoceptor 11 (Homo sapiens) (UniProt Q96G91); experiment: Agonist activity by measuring inositol phosphate accumulation in 1321N1 human astrocytoma cells stably expressing human P2Y purinoceptor 11; No effect as either agonist or antagonist at 10 uM; format: functional; in short: as §1
T5 sequence (whole entry): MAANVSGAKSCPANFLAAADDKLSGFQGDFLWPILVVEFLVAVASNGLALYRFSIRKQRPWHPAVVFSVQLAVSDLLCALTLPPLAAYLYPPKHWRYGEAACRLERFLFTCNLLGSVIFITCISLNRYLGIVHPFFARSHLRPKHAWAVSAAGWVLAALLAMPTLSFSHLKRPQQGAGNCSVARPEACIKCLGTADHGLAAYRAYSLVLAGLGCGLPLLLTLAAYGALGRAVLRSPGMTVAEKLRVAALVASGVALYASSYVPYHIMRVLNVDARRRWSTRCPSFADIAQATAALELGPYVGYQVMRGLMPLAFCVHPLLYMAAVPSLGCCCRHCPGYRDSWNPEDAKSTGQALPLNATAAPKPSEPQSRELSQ

[10] = target: P2Y purinoceptor 1 (Meleagris gallopavo) (UniProt P49652); experiment: Agonist activity by measuring Purinoceptor P2Y1-promoted phospholipase C activity in turkey erythrocyte membranes; No effect as either agonist or antagonist at 10 uM; format: functional, cell membranes
In short: (§4)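 Turkey erythrocytes labelled 18–24 h at 37 °C with 2-[3H]myo-inositol in inositol-free DMEM. Ghosts (about 175 μg protein) incubated 5 min at 30 °C in pH 7.0 Hepes/KCl buffer with EGTA, CaCl2 and MgSO4, plus 1 μM GTPγS and the agonist. Total [3H]inositol phosphates separated by anion exchange. EC50 from four-parameter logistic fit, at least three experiments.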

[11] = target: T1, P2Y purinoceptor 1; experiment: Agonist activity by measuring inositol phosphate accumulation in 1321N1 human astrocytoma cells stably expressing human P2Y purinoceptor 1; No effect as either agonist or antagonist at 10 uM; format: functional; in short: as §1
[12] = target: P2Y purinoceptor 4 (Homo sapiens) (UniProt P51582); experiment: Agonist activity by measuring inositol phosphate accumulation in 1321N1 human astrocytoma cells stably expressing human P2Y purinoceptor 4; format: functional; in short: as §1
[13] = target: T5, P2Y purinoceptor 11 (Homo sapiens); experiment: Agonist activity by measuring inositol phosphate accumulation in 1321N1 human astrocytoma cells stably expressing human P2Y purinoceptor 11; format: functional; in short: as §1
[14] = target: P2Y purinoceptor 1 (Meleagris gallopavo) (UniProt P49652); experiment: Agonist activity by measuring Purinoceptor P2Y1-promoted phospholipase C activity in turkey erythrocyte membranes; format: functional, cell membranes; in short: as §4
[15] = target: P2Y purinoceptor 1 (Meleagris gallopavo) (UniProt P49652); experiment: Agonist activity by measuring Purinoceptor P2Y1-promoted phospholipase C activity in turkey erythrocyte membranes; NE means no effect.; format: functional, cell membranes; in short: as §4
[16] = target: P2Y purinoceptor 4 (Homo sapiens) (UniProt P51582); experiment: Agonist activity by measuring the agonist potencies of the corresponding ribose- containing nucleotides, for the receptor subtype human P2Y purinoceptor 4; No effect as either agonist or antagonist at 10 uM; format: functional; in short: as §1
[17] = target: T2, P2Y purinoceptor 2; experiment: as §2; format: functional; in short: as §1; remark: listed apart in the source
[18] = target: T2, P2Y purinoceptor 2; experiment: Agonist activity by measuring inositol phosphate accumulation in 1321N1 human astrocytoma cells stably expressing human P2Y purinoceptor 2r; No effect as either agonist or antagonist at 10 uM; format: functional; in short: as §1

Chain of P2Y purinoceptor 1 (Meleagris gallopavo, UniProt P49652) (P49652 whole entry): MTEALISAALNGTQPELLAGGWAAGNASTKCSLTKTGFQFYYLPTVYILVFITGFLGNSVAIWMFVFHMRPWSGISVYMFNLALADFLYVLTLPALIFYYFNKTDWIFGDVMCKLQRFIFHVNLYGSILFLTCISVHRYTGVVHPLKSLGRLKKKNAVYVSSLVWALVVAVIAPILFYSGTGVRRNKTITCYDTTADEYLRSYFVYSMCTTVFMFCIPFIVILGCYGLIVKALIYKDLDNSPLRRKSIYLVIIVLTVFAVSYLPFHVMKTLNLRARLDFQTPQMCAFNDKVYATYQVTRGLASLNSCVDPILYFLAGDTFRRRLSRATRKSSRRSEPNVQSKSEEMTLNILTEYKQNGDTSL
Chain of P2Y purinoceptor 1 (Meleagris gallopavo) (P49652 whole entry): as above
Chain of P2Y purinoceptor 4 (Homo sapiens) (P51582 whole entry): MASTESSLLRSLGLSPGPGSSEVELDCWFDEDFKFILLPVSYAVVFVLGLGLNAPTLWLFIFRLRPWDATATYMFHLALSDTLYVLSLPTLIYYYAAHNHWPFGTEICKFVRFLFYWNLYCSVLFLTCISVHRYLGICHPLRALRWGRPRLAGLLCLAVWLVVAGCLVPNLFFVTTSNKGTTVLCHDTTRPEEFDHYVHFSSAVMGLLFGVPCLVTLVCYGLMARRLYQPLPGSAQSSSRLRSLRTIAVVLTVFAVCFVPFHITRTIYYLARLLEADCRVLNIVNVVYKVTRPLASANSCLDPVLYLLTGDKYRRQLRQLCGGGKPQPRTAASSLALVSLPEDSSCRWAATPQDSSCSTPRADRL
T2 sequence (P41231 whole entry): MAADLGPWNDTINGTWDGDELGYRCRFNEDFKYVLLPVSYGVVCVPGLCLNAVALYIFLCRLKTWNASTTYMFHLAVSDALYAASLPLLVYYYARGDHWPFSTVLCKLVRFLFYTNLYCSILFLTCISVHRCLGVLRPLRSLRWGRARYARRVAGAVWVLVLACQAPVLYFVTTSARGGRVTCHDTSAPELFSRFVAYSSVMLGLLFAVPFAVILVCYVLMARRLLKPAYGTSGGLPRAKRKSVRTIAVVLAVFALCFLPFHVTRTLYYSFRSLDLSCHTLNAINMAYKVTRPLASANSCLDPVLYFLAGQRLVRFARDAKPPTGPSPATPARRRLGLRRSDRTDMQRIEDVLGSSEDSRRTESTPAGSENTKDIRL
T1 sequence (P47900 whole entry): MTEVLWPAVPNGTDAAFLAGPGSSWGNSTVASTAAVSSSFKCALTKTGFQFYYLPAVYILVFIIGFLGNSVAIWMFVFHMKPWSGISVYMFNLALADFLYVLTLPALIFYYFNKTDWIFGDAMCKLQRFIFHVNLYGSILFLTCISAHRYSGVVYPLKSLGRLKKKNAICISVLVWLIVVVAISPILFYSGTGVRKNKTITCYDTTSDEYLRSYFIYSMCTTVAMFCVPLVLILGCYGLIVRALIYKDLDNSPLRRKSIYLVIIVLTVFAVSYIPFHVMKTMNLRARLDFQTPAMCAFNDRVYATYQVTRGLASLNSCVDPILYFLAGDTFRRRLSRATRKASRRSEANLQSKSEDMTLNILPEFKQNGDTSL

CSc1nc(N)c2ncn(C3C(O)C(O)[C@@]4(COP(=O)(O)OP(=O)(O)OP(=O)(O)O)C[C@@H]34)c2n1 (stereo partly specified)
EC50 [1]: 23 nM
EC50 [2]: 3.7 nM

Nc1nc(Cl)nc2c1ncn2[C@@H]1O[C@H](COP(=O)(O)OP(=O)(O)OP(=O)(O)O)[C@@H](O)[C@H]1O
EC50 [1]: 770 nM
EC50 [3]: 2300 nM
EC50 [2]: 720 nM

Nc1ncnc2c1ncn2[C@@]12C[C@@H]1[C@H](COP(=O)(O)O)[C@H](O)[C@@H]2O
Activity [4]: 0%

Nc1ncnc2c1ncn2C1C(O)C(O)[C@@]2(COP(=O)(O)OP(=O)(O)CP(=O)(O)O)C[C@H]12 (stereo partly specified)
EC50 [1]: 158 nM
EC50 [2]: 11300 nM
NE [5]: inactive
NE [6]: inactive

Nc1ncnc2c1ncn2[C@@H]1O[C@H](COP(=O)(O)OP(=O)(O)OP(=O)(O)O)[C@@H](O)[C@H]1O [ADENOSINE TRIPHOSPHATE]
Activity [7]: 100%
EC50 [3]: 85 nM
Activity [8]: 100%
NE [6]: inactive

Nc1ncnc2c1ncn2C12CC1C(COP(=O)(O)OP(=O)(O)OP(=O)(O)O)C(O)C2O (stereo unspecified)
Activity [7]: 34%
Activity [8]: 57%

CSc1nc(N)c2ncn([C@H]3[C@H](O)[C@H](O)[C@@]4(COP(=O)(O)O)C[C@@H]34)c2n1
EC50 [1]: 590 nM
NE [9]: inactive
EC50 [2]: 1190 nM

CSc1nc(N)c2ncn([C@@H]3O[C@H](COP(=O)(O)OP(=O)(O)OP(=O)(O)O)[C@@H](O)[C@H]3O)c2n1
EC50 [1]: 34 nM

CNc1nc(Cl)nc2c1ncn2C1C(O)C(O)[C@@]2(COP(=O)(O)OP(=O)(O)OP(=O)(O)O)C[C@@H]12 (stereo partly specified)
EC50 [1]: 9 nM
EC50 [3]: 8400 nM
EC50 [2]: 6 nM

Nc1ncnc2c1ncn2[C@@H]1O[C@H](COP(=O)(O)O)[C@@H](O)[C@H]1O
Activity [4]: 100%
NE [10]: inactive

CNc1ncnc2c1ncn2C1C(O)C(O)[C@@]2(COP(=O)(O)OP(=O)(O)OP(=O)(O)O)C[C@@H]12 (stereo partly specified)
EC50 [1]: 33 nM
EC50 [3]: 197 nM
EC50 [2]: 92 nM

C[S+]([O-])c1nc(N)c2ncn([C@H]3[C@H](O)[C@H](O)[C@@]4(COP(=O)(O)O)C[C@H]34)c2n1 (stereo partly specified)
EC50 [2]: 36.6 nM

Nc1ncnc2c1ncn2[C@@H]1O[C@H](COP(=O)(O)OP(=O)(O)CP(=O)(O)O)[C@@H](O)[C@H]1O
NE [11]: inactive
NE [10]: inactive
NE [5]: inactive

Nc1ncnc2c1ncn2C1C(O)C(O)C2(COP(=O)(O)OP(=O)(O)OP(=O)(O)O)CC12 (stereo unspecified)
Activity [7]: 4%
% of maximal effect [12]: 32%
EC50 [3]: 91 nM
EC50 [2]: 14 nM
Activity [8]: 52%
% of maximal effect [13]: 35%

Nc1nc(Cl)nc2c1ncn2[C@@H]1O[C@H](COP(=O)(O)O)[C@@H](O)[C@H]1O
NE [11]: inactive
NE [10]: inactive

CSc1nc(N)c2ncn([C@@H]3O[C@H](COP(=O)(O)O)[C@@H](O)[C@H]3O)c2n1
NE [11]: inactive
NE [9]: inactive
% of maximal effect [14]: 15%

Nc1ncnc2c1ncn2[C@H]1[C@H](O)[C@H](O)[C@@]2(COP(=O)(O)O)C[C@H]12
Activity [4]: 0.14%
NE [15]: inactive

CSc1nc(N)c2ncn([C@H]3[C@H](O)[C@H](O)[C@@]4(COP(=O)(O)OP(=O)(O)O)C[C@@H]34)c2n1
EC50 [1]: 0.4 nM
NE [9]: inactive
NE [16]: inactive
EC50 [2]: 0.88 nM
% of maximal effect [17]: 54%

Nc1nc(Cl)nc2c1ncn2C1C(O)C(O)[C@@]2(COP(=O)(O)OP(=O)(O)OP(=O)(O)O)C[C@@H]12 (stereo partly specified)
EC50 [1]: 7 nM
EC50 [3]: 1900 nM
EC50 [2]: 3 nM

CSc1nc(N)c2ncn([C@@H]3O[C@H](COP(=O)(O)OP(=O)(O)O)[C@@H](O)[C@H]3O)c2n1
NE [9]: inactive
NE [18]: inactive
NE [6]: inactive

C[S+]([O-])c1nc(N)c2ncn(C3O[C@H](COP(=O)(O)O)[C@@H](O)[C@H]3O)c2n1 (stereo partly specified)
NE [11]: inactive
NE [10]: inactive

CNC(=O)[C@@]12C[C@@H]1[C@@H](n1cnc3c(NC)nc(Cl)nc31)[C@H](O)[C@@H]2O
NE [10]: inactive

Nc1nc(Cl)nc2c1ncn2[C@H]1[C@H](O)[C@H](O)[C@@]2(COP(=O)(O)O)C[C@@H]12
EC50 [1]: 1890 nM
EC50 [2]: 3900 nM
